# Results published in ChEMBL document CHEMBL4257579, “Analogs of penfluridol as chemotherapeutic agents with reduced central nervous system activity” (Bioorg Med Chem Lett, 2018).
# Key:
# [1] = target: T1, 5-hydroxytryptamine receptor 2C (Homo sapiens, UniProt P28335); experiment: Displacement of [3H]Mesulergine from human 5-HT2C receptor expressed in HEK293FlpIN cells by radioligand binding assay; assay type: cell-based
# T1 sequence (P28335 whole entry): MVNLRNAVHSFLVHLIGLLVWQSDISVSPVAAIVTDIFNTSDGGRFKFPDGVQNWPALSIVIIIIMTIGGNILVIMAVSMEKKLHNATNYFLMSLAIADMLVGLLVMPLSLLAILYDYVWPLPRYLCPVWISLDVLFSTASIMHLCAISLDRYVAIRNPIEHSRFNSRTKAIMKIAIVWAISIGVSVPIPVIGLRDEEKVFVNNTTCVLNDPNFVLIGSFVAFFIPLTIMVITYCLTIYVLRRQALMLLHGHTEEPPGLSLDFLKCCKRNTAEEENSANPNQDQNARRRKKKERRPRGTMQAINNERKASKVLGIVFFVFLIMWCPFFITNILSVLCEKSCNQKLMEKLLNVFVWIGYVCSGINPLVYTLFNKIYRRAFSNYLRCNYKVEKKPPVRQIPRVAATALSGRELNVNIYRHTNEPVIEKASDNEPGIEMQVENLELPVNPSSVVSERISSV
# MDA-MB-231 = experiment: Cytotoxicity against human MDA-MB-231 cells assessed as reduction in cell viability after 48 hrs by MTT assay; assay type: functional, cell-based; settings: MDA-MB-231, 48 h
# Outline: (§1)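 Cells exposed to compounds; viability read at 24, 48 and 72 h. Every experiment run in triplicate.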
# [2] = test system: Lewis lung carcinoma cell line; experiment: Cytotoxicity against mouse LLC cells harboring […] assessed as reduction in cell viability after 24 hrs by MTT assay; assay type: functional, cell-based; outline: as §1
# [3] = test system: Lewis lung carcinoma cell line; experiment: Cytotoxicity against mouse LLC cells harboring […] assessed as reduction in cell viability after 48 hrs by MTT assay; assay type: functional, cell-based; outline: as §1
# [4] = test system: Lewis lung carcinoma cell line; experiment: Cytotoxicity against mouse LLC cells harboring […] assessed as reduction in cell viability after 72 hrs by MTT assay; assay type: functional, cell-based; outline: as §1
# NIH3T3 = experiment: Cytotoxicity against mouse NIH/3T3 cells assessed as reduction in cell viability after 24 hrs by MTT assay; assay type: cell-based; settings: NIH3T3, 24 h; outline: as §1
# [5] = target: T2, 5-hydroxytryptamine receptor 1A (Homo sapiens, UniProt P08908); experiment: Displacement of [3H]-Way100635 from human 5HT1A receptor expressed in stable CHO cell membranes by radioligand binding assay
# T2 sequence (P08908 whole entry): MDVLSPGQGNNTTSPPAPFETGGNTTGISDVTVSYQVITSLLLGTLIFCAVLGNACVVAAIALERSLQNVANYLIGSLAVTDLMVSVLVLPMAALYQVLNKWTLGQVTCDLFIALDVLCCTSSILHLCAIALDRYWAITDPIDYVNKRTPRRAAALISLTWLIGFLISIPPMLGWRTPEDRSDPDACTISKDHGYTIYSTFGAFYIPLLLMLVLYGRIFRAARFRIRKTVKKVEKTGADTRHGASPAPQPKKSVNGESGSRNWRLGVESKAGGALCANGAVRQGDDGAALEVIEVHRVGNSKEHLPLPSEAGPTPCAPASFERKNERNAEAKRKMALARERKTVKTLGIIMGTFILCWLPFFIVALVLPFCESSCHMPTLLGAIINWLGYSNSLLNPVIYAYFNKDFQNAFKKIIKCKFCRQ
# [6] = target: 5-hydroxytryptamine receptor 1D (Homo sapiens, UniProt P28221); experiment: Displacement of [3H]5-CT from human 5-HT1D receptor expressed in HEK293T cells by radioligand binding assay; assay type: cell-based
# Chain of 5-hydroxytryptamine receptor 1D (P28221 whole entry): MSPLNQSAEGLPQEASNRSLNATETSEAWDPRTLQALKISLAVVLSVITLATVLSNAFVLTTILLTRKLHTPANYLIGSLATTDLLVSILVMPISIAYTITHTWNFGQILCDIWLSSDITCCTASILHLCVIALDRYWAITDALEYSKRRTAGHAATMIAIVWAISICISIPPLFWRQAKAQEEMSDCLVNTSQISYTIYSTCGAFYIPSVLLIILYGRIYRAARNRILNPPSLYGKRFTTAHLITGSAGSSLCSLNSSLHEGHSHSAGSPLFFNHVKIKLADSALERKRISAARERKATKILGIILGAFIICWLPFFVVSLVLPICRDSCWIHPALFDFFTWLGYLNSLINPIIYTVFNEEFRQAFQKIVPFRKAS
# [7] = target: T3, 5-hydroxytryptamine receptor 7 (Homo sapiens, UniProt P34969); experiment: Displacement of [3H]LSD from human 5-HT7A receptor expressed in HEK cells by radioligand binding assay; assay type: cell-based
# T3 sequence (P34969 whole entry): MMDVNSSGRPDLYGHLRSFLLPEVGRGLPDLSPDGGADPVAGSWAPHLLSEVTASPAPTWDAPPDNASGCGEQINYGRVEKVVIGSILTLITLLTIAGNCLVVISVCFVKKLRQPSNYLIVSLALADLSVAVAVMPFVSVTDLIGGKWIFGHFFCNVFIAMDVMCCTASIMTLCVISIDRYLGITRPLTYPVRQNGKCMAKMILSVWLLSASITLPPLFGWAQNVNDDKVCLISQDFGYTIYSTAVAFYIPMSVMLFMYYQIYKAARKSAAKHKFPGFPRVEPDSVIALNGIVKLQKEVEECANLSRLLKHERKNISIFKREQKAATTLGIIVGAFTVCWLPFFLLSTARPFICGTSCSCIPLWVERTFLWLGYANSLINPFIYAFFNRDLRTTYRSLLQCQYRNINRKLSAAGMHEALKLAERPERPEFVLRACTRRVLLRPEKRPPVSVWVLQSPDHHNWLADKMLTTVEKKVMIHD
# [8] = target: Kappa-type opioid receptor (Homo sapiens, UniProt P41145); experiment: Displacement of [3H]U69593 from KOR (unknown origin) expressed in HEK cells by radioligand binding assay relative to control; assay type: cell-based; set-up: concentration or dose not given beside the values; settings: concentration not given here
# Chain of Kappa-type opioid receptor (P41145 whole entry): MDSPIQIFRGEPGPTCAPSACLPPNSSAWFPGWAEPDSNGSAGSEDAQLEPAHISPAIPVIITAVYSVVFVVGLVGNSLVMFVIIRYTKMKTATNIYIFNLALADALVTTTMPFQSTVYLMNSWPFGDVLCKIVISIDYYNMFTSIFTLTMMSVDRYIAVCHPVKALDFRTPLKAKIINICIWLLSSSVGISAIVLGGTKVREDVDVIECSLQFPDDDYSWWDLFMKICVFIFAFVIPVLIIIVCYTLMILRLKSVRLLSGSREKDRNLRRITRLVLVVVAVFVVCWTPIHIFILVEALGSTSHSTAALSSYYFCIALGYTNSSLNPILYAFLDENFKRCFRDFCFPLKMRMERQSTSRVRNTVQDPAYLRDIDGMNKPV
# Mu-type opioid receptor [9] = target: T4, Mu-type opioid receptor (Homo sapiens, UniProt P35372); experiment: Displacement of [3H]DAMGO from human MOR expressed in HEK cells by radioligand binding assay relative to control; assay type: cell-based; set-up: concentration or dose not given beside the values; settings: concentration not given here
# T4 sequence (P35372 whole entry): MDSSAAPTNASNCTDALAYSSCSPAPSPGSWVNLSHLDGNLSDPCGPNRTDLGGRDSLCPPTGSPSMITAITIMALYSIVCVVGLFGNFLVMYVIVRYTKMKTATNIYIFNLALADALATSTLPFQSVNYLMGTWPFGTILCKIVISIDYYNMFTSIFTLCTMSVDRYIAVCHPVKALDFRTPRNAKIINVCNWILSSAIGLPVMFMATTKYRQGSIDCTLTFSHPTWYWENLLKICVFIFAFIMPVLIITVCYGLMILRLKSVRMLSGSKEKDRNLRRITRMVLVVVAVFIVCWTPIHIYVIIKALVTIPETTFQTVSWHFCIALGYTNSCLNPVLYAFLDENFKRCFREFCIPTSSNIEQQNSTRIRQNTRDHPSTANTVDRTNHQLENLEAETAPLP
# D(3) dopamine receptor = D(3) dopamine receptor (Homo sapiens, UniProt P35462); experiment: Displacement of [3H]N-methylspiperone from human dopamine D3 receptor expressed in HEK293T cells by radioligand binding assay relative to control; assay type: cell-based; set-up: concentration or dose not given beside the values; settings: concentration not given here
# Chain of D(3) dopamine receptor (P35462 whole entry): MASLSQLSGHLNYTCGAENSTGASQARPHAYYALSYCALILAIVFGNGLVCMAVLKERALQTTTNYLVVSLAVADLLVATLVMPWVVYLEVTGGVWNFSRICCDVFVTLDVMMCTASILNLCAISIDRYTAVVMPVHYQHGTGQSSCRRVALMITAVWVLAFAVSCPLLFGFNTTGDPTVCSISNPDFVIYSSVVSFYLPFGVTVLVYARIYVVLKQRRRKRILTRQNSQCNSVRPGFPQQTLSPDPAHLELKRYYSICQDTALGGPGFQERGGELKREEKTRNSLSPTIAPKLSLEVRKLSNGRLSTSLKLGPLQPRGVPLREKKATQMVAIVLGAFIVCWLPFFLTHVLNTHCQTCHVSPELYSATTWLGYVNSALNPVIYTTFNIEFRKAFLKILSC
# [10] = target: T3, 5-hydroxytryptamine receptor 7; experiment: Displacement of [3H]LSD from human 5-HT7A receptor expressed in HEK cells by radioligand binding assay relative to control; assay type: cell-based
# D(1A) dopamine receptor = D(1A) dopamine receptor (Homo sapiens, UniProt P21728); experiment: Displacement of [3H]SCH23390 from human dopamine D1 receptor expressed in HEK293T cells by radioligand binding assay relative to control; assay type: cell-based; set-up: concentration or dose not given beside the values; settings: concentration not given here
# Chain of D(1A) dopamine receptor (P21728 whole entry): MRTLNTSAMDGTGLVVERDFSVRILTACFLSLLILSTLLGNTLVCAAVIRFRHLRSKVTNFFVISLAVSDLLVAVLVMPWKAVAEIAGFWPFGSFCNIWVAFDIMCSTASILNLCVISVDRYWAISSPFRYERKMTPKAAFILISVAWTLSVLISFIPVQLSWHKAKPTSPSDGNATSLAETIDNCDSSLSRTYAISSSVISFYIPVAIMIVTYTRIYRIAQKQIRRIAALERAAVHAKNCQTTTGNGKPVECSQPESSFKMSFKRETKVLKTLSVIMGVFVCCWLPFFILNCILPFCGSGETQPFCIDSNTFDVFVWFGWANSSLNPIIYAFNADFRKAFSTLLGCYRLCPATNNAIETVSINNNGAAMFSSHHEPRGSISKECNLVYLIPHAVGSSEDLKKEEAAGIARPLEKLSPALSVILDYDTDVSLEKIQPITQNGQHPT
# [11] = target: T5, 5-hydroxytryptamine receptor 2C (Homo sapiens) (UniProt P28335); experiment: Displacement of [3H]Mesulergine from human 5-HT2C receptor expressed in HEK293FlpIN cells by radioligand binding assay relative to control; assay type: cell-based; set-up: concentration or dose not given beside the values; settings: concentration not given here
# T5 sequence (whole entry): T1 sequence (P28335 whole entry)
# [12] = target: 5-hydroxytryptamine receptor 2A (Homo sapiens, UniProt P28223); experiment: Displacement of [3H]Ketanserin from 5-HT2A receptor (unknown origin) by radioligand binding assay relative to control; set-up: concentration or dose not given beside the values; settings: concentration not given here
# Chain of 5-hydroxytryptamine receptor 2A (P28223 whole entry): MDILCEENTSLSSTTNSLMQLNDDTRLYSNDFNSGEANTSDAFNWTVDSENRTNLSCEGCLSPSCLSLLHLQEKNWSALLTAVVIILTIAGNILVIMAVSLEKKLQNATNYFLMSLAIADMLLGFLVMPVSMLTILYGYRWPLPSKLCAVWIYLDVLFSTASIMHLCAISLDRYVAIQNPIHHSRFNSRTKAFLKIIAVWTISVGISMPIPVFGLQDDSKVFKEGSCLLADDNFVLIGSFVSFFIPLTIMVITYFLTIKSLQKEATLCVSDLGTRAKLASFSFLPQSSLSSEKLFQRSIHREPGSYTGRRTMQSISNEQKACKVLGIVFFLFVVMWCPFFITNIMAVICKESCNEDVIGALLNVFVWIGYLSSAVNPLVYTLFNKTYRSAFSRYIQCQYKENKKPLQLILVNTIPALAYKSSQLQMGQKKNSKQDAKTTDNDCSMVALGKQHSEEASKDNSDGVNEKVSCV
# [13] = target: T6, Sodium-dependent dopamine transporter (Homo sapiens, UniProt Q01959); experiment: Displacement of [3H]WIN35428 from human DAT expressed in HEK cells by radioligand binding assay; assay type: cell-based
# T6 sequence (Q01959 whole entry): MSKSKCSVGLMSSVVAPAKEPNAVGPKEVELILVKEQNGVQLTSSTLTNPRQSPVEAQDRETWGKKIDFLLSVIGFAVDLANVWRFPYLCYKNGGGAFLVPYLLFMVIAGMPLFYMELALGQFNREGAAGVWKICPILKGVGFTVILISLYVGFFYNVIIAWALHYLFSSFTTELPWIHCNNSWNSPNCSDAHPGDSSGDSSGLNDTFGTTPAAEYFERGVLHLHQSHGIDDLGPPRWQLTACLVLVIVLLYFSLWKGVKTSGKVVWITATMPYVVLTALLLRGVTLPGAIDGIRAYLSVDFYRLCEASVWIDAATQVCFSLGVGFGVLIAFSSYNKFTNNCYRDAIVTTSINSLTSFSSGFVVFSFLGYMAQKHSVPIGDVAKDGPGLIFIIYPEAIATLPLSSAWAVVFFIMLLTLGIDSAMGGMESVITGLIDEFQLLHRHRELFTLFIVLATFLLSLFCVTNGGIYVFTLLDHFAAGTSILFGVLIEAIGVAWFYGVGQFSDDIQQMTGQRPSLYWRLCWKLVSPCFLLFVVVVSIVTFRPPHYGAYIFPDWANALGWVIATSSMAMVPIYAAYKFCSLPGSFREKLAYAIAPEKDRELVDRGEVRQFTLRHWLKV
# [14] = target: Delta-type opioid receptor (Homo sapiens, UniProt P41143); experiment: Displacement of [3H]DADLE from human DOR expressed in HEK cells by radioligand binding assay; assay type: cell-based
# Chain of Delta-type opioid receptor (P41143 whole entry): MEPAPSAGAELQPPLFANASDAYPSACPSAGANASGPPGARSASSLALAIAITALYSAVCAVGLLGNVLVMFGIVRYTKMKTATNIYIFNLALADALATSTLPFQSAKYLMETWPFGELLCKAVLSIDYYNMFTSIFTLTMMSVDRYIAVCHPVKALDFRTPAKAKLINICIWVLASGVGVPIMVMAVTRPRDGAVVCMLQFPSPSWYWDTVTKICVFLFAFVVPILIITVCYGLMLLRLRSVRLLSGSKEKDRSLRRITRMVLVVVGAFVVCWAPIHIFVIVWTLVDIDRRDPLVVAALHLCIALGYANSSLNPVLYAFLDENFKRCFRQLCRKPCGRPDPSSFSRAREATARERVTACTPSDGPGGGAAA
# Mu-type opioid receptor [15] = target: T4, Mu-type opioid receptor; experiment: Displacement of [3H]DAMGO from human MOR expressed in HEK cells by radioligand binding assay; assay type: cell-based
# D(4) dopamine receptor = target: T7, D(4) dopamine receptor (Homo sapiens, UniProt P21917); experiment: Displacement of [3H]N-methylspiperone from human dopamine D4 receptor by radioligand binding assay
# T7 sequence (P21917 whole entry): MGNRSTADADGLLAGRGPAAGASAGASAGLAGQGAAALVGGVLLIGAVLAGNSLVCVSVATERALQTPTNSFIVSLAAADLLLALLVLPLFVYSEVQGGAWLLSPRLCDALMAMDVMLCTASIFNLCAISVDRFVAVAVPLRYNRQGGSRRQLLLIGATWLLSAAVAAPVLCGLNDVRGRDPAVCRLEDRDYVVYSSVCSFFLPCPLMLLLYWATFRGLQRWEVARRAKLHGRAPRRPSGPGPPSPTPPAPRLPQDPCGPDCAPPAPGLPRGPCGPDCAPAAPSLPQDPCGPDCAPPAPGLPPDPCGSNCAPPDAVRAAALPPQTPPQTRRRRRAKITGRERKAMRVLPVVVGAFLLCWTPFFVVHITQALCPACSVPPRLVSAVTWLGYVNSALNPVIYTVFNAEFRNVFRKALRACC
# [16] = target: T6, Sodium-dependent dopamine transporter; experiment: Displacement of [3H]WIN35428 from human DAT expressed in HEK cells by radioligand binding assay relative to control; assay type: cell-based
# [17] = target: 5-hydroxytryptamine receptor 5A (Homo sapiens, UniProt P47898); experiment: Displacement of [3H]LSD from human 5-HT5A receptor expressed in Flp-In CHO cells by radioligand binding assay relative to control; assay type: cell-based; set-up: concentration or dose not given beside the values; settings: concentration not given here
# Chain of 5-hydroxytryptamine receptor 5A (P47898 whole entry): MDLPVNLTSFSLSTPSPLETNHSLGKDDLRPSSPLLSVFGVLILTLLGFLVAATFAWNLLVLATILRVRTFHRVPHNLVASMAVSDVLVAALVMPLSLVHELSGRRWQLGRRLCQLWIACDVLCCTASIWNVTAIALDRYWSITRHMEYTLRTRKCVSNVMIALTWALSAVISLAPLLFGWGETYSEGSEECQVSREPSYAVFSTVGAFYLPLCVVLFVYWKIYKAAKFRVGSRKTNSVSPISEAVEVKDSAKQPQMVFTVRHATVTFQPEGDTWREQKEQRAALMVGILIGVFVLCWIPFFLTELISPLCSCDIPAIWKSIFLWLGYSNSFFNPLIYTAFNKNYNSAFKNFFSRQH
Structure (SMILES),Ki [1] [µM],IC50 (MDA-MB-231) [µM],IC50 [2] [µM],IC50 [3] [µM],IC50 [4] [µM],IC50 (NIH3T3) [µM],Ki [5] [µM],Ki ([6]; read-out: Ki) [µM],Ki [7] [µM],inhibition [8] [%],inhibition (Mu-type opioid receptor [9]) [%],inhibition (D(3) dopamine receptor) [%],inhibition (INH) [10] [%],inhibition (D(1A) dopamine receptor) [%],inhibition [11] [%],inhibition [12] [%],Ki [13] [µM],Ki (Mu-type opioid receptor [15]) [µM],Ki (D(4) dopamine receptor) [µM],inhibition [17] [%],also measured
OC1(c2ccc(Cl)c(C(F)(F)F)c2)CCN(CCCC(c2ccccc2)c2ccccc2)CC1,2.13,8.7,11.4,6.6,9.2,12.2,0.481,0.628,0.326,98,90.3,97.4,82.1,97.2,82.9,94.3,0.121,0.07,0.058,,Ki ([14]; read-out: Ki): 1.53 µM; inhibition (INH) [16]: 87.5%
OC1(c2ccc(Cl)c(C(F)(F)F)c2)CCN(CCCN(c2ccc(F)cc2)c2ccc(F)cc2)CC1,0.402,5,7,5.7,4.1,6.8,1.26,0.752,1.57,69.8,97.4,94.4,85.9,96.8,86.7,94.6,1.19,0.902,0.025,67.7,Ki ([14]; read-out: Ki): 1.56 µM; inhibition (INH) [16]: 83.4%
OC1(c2ccc(Cl)c(C(F)(F)F)c2)CCN(CCCCCc2ccc(F)cc2)CC1,2.55,11.9,26.9,11.9,8.2 to 9.8,13.2,0.901,4.43,1.12,78.3,86.2,77.8,75.9,,57.7,68.5,,0.536,0.132,16.4,Ki [14]: Not Active
OC1(c2ccc(Cl)c(C(F)(F)F)c2)CCN(CCCC=C(c2ccc(F)cc2)c2ccc(F)cc2)CC1,1.6,14.9,15.6,12,11.2,37.2,1.36,,10,80.9,90.6,87.1,78.8,,77.2,91.5,,0.328,1.64,21.4,Ki [6]: Not Active
COc1ccc(N(CCCCN2CCC(O)(c3ccc(Cl)c(C(F)(F)F)c3)CC2)c2ccc(OC)cc2)cc1,0.74,7.1,6.3,4,2.7 to 6.1,8.7,10,10,0.949,65.8,76.8,65.1,55.2,56.6,72.6,94.1,0.622,8.25,0.459,50,Ki ([14]; read-out: Ki): 10 µM; inhibition (INH) [16]: 91.3%
OC1(c2ccc(Cl)c(C(F)(F)F)c2)CCN(CCCC(c2ccc(F)cc2)c2ccc(F)cc2)CC1 [PENFLURIDOL],0.881,5,6,4.2,4.3,6.03,0.356,3.56,0.28,94.6,87,98.2,98.4,96.5,95.3,95.2,1.71,0.867,,95,Ki ([14]; read-out: Ki): 1.71 µM; inhibition (INH) [16]: 89.1%
